The text below walks through data of ChEMBL document CHEMBL3992557, “Synthesis and biological evaluation of novel N3-substituted dihydropyrimidine derivatives as T-type calcium channel blockers and their efficacy as analgesics in mouse models of inflammatory pain” (Bioorg Med Chem, 2017).

By inhibition is commonly meant the percentage by which the read-out fell short of the control. By IC50 is commonly meant the concentration that inhibits the measured activity by half.

The source made the active and inactive calls.

In data set [1] the target is T1, Voltage-dependent T-type calcium channel subunit alpha-1H (Homo sapiens, UniProt O95180). As to the kind of experiment: Inhibition of GFP-fused Cav3.2-alpha1 (unknown origin) expressed in human tsA-201 cells at 10 uM at holding potential of -110 mV by whole cell patch clamp method relative to control. In kind it is cell-based. In short, it runs like this: (§1)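 HEK tsA-201 cells transfected by calcium phosphate with channel DNA plus GFP marker, moved to 30°C at 16-18 h, recorded two days later. Whole-cell patch clamp used Ba2+ (20 mM) external solution, pH 7.4, with CsCl-based internal solution. Recordings were P/4 leak-subtracted, 10 kHz sampling. Compound at 10 µM, DMSO ≤0.1% final, reported as % current inhibition. Cav2.2 n=3.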

Data set [2] addresses Cav1.2 (voltage-dependent L-type calcium channel subunit alpha-1C) (Rattus norvegicus, UniProt P22002). As to the kind of experiment: (§2) Inhibition of GFP-fused rat Cav1.2 expressed in human tsA-201 cells co-expressing Cavbeta1b/Cavalpha2delta1 assessed as tonic block at 10 uM at holding potential of -90 mV by whole cell patch clamp method relative to control. In kind it is cell-based. The method, boiled down: (§3)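 tsA-201 cells were co-transfected with rat Cav1.2 plus Cavβ1b and Cavα2δ1 (5 µg each) and a GFP marker, then kept 2 days (30°C after 16-18 h). Whole-cell patch clamp used 20 mM BaCl2 bath, P/4 leak correction, 10 kHz sampling. Tonic resting-state block at 10 µM was given as % current inhibition. Final DMSO ≤0.1%.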

The target of data set [3] is Voltage-dependent L-type calcium channel subunit alpha-1C (Rattus norvegicus, UniProt P22002). The data set is described as §2. In kind it is cell-based. The conditions noted are these: 10 µM. In short, it runs like this: as §3
The target in data set [4] is Voltage-dependent N-type calcium channel subunit alpha-1B (Homo sapiens) (UniProt Q00975). The data set is described as follows: Inhibition of GFP-fused Cav2.2 (unknown origin) expressed in human tsA-201 cells assessed as at 10 uM by whole cell patch clamp method relative to control. In kind it is cell-based. The method, boiled down:
as §1

Data set [5] deals with Mus musculus. The data set is described as follows: Analgesic activity in formalin-induced nociception C57BL/6J mouse model assessed as reduction in time spent licking and biting formalin injected paw per 10 uL administered intrathecally 20 mins prior to formalin injection measured up to 30 mins post formalin injection. In kind it is functional. In short, it runs like this:
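Adult male C57BL/6J mice (7-9 weeks). Intrathecal pretreatment at 0.3, 1 and 3 µg in 10 µl, or vehicle (1% DMSO in PBS, 10 µl). After 20 min, 20 µl of 1.25% formalin injected intraplantar into right hind paw.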

The target in data set [6] is T1, Voltage-dependent T-type calcium channel subunit alpha-1H. The data set is described as follows: Inhibition of GFP-fused Cav3.2-alpha1 (unknown origin) expressed in human tsA-201 cells at holding potential of -110 mV by whole cell patch clamp method. In kind it is cell-based. The method, boiled down: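 tsA-201 cells transiently expressing Cav3.2 α1 plus GFP were recorded by whole-cell patch clamp with 20 mM Ba2+ as charge carrier and P/4 leak subtraction. A dose-response curve was fitted to give IC50, n=3 cells per dose. Final DMSO ≤0.1%.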
(The patch-clamp technique gives a direct electrical read-out from membranes.)

Data set [7] has the same target. As to the kind of experiment: Inhibition of GFP-fused Cav3.2-alpha1 (unknown origin) expressed in human tsA-201 cells assessed as half activation potential at 1 uM at holding potential of -110 mV by whole cell patch clamp method (reference value: -30.84 +/- 0.46 mV). In kind it is cell-based.
For data set [8] the target is unchanged. As to the kind of experiment: Inhibition of GFP-fused Cav3.2-alpha1 (unknown origin) expressed in human tsA-201 cells assessed as half inactivation potential for steady state inactivation curve at 1 uM at holding potential of -110 mV by whole cell patch clamp method (reference value: -46.27 +/- 0.57 mV). In kind it is cell-based.
The target is the same in data set [9]. As to the kind of experiment: Inhibition of GFP-fused Cav3.2-alpha1 (unknown origin) expressed in human tsA-201 cells assessed as time required to reach steady state inhibition at 1 uM at holding potential of -110 mV by whole cell patch clamp method. In kind it is cell-based.
For data set [10], the system named is Mus musculus. As to the kind of experiment: Analgesic activity in CFA-induced mechanical hyperalgesia C57BL/6J mouse model assessed as mechanical paw withdrawal threshold at 1 ug/10 uL administered intrathecally 2 days after CFA injection measured at 20 to 150 mins post dose. In kind it is functional. The method, boiled down:
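C57BL/6J male mice, 7-9 weeks; 30 µl CFA injected into right hind paw; 2 days later single intrathecal dose with vehicle 1% DMSO in PBS. Paw withdrawal threshold measured blinded by digital plantar aesthesiometer at 0, 20, 45, 90 and 150 min after dosing, after ≥1 h habituation. Each paw stimulated three times. n=6 per group; mean ± S.E.M, two-way ANOVA with Bonferroni test.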

Data set [11] addresses T1, Voltage-dependent T-type calcium channel subunit alpha-1H. The data set is described as follows: Inhibition of GFP-fused Cav3.2-alpha1 (unknown origin) expressed in human tsA-201 cells assessed as half activation potential at 3 uM at holding potential of -110 mV by whole cell patch clamp method (reference value: -32.07 +/- 0.8 mV). In kind it is cell-based.
The target is the same in data set [12]. The data set is described as follows: Inhibition of GFP-fused Cav3.2-alpha1 (unknown origin) expressed in human tsA-201 cells assessed as half inactivation potential for steady state inactivation curve at 3 uM at holding potential of -110 mV by whole cell patch clamp method (reference value: -47.6 +/- 0.87 mV). In kind it is cell-based.
For data set [13], the system named is Mus musculus. The data set is described as follows: Analgesic activity in CFA-induced mechanical hyperalgesia C57BL/6J mouse model assessed as mechanical paw withdrawal threshold at 3 ug/10 uL administered intrathecally 2 days after CFA injection measured at 90 to 150 mins post dose. In kind it is functional. The method, boiled down:
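Adult male C57BL/6J mice (7-9 weeks). Right hind paw given 30 µl CFA intraplantar; 2 days later dosed intrathecally at 3 µg/10 µl, vehicle 1% DMSO in PBS. Thresholds read blinded with digital plantar aesthesiometer at 0, 20, 45, 90 and 150 min, each paw tested three times. n=6 mice per group, mean ± S.E.M, two-way ANOVA with Bonferroni post-hoc.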

Data set [14] concerns the target T1, Voltage-dependent T-type calcium channel subunit alpha-1H. The data set is described as follows: Inhibition of GFP-fused Cav3.2-alpha1 (unknown origin) expressed in human tsA-201 cells assessed as time required to reach steady state inhibition at 3 uM at holding potential of -110 mV by whole cell patch clamp method. In kind it is cell-based.

Voltage-dependent L-type calcium channel subunit alpha-1C, sequence (P22002 whole entry, the tested form may be a part): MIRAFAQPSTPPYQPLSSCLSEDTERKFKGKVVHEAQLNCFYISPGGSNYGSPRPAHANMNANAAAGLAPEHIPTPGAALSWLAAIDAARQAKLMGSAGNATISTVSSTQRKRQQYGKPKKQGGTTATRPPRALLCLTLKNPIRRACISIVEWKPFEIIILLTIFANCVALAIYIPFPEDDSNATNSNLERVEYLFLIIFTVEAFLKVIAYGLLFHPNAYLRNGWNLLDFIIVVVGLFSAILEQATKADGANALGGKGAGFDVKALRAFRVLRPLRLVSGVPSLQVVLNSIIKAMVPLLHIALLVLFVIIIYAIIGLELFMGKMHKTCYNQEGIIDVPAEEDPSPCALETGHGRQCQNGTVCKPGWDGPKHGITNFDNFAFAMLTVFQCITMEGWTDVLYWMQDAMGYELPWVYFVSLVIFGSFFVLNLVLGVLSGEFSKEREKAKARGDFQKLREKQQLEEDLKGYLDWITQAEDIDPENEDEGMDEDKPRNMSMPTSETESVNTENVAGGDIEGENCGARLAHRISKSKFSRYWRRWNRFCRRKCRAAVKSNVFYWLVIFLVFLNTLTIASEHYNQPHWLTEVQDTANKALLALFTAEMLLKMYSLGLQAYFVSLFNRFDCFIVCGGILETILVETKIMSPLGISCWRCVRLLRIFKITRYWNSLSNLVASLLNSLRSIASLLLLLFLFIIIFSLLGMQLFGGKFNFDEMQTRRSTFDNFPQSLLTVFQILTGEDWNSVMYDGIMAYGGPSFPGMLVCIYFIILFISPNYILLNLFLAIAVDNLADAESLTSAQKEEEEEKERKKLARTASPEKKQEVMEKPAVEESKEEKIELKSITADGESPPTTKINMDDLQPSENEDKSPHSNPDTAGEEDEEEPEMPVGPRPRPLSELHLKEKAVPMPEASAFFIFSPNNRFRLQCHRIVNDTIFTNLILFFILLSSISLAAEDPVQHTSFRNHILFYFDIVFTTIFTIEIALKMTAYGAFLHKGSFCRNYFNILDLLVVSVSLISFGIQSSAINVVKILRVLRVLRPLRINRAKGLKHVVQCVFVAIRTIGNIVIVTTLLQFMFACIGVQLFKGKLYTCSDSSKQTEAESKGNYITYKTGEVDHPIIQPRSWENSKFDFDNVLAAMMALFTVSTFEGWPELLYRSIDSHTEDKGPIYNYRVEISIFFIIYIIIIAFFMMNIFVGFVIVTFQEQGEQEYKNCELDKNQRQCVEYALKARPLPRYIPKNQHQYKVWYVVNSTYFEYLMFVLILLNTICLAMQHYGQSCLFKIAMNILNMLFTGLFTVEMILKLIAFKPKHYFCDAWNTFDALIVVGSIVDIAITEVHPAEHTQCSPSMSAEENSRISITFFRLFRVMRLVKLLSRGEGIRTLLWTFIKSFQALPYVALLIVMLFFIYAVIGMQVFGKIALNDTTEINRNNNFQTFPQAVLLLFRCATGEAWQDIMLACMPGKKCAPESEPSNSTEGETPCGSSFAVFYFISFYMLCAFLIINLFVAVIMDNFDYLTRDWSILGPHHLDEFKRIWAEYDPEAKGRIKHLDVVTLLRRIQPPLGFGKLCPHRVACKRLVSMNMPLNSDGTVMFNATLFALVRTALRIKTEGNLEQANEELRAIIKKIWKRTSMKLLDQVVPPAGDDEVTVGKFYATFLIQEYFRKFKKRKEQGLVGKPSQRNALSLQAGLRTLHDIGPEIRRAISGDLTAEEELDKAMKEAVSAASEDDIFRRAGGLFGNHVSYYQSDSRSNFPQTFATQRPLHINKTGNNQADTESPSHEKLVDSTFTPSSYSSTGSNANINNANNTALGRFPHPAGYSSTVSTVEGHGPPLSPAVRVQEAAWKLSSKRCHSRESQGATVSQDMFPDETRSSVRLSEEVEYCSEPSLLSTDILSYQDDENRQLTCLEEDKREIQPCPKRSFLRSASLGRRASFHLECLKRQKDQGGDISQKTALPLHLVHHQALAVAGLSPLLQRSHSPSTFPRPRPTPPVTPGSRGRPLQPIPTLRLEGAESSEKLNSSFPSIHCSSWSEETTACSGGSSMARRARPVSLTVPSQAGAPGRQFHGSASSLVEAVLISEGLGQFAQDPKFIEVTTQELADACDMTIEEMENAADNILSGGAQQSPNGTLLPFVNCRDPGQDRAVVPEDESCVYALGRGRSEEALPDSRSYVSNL
Cav1.2 (voltage-dependent L-type calcium channel subunit alpha-1C), sequence (P22002 whole entry, the tested form may be a part): as above
T1 sequence (O95180 whole entry, the tested form may be a part): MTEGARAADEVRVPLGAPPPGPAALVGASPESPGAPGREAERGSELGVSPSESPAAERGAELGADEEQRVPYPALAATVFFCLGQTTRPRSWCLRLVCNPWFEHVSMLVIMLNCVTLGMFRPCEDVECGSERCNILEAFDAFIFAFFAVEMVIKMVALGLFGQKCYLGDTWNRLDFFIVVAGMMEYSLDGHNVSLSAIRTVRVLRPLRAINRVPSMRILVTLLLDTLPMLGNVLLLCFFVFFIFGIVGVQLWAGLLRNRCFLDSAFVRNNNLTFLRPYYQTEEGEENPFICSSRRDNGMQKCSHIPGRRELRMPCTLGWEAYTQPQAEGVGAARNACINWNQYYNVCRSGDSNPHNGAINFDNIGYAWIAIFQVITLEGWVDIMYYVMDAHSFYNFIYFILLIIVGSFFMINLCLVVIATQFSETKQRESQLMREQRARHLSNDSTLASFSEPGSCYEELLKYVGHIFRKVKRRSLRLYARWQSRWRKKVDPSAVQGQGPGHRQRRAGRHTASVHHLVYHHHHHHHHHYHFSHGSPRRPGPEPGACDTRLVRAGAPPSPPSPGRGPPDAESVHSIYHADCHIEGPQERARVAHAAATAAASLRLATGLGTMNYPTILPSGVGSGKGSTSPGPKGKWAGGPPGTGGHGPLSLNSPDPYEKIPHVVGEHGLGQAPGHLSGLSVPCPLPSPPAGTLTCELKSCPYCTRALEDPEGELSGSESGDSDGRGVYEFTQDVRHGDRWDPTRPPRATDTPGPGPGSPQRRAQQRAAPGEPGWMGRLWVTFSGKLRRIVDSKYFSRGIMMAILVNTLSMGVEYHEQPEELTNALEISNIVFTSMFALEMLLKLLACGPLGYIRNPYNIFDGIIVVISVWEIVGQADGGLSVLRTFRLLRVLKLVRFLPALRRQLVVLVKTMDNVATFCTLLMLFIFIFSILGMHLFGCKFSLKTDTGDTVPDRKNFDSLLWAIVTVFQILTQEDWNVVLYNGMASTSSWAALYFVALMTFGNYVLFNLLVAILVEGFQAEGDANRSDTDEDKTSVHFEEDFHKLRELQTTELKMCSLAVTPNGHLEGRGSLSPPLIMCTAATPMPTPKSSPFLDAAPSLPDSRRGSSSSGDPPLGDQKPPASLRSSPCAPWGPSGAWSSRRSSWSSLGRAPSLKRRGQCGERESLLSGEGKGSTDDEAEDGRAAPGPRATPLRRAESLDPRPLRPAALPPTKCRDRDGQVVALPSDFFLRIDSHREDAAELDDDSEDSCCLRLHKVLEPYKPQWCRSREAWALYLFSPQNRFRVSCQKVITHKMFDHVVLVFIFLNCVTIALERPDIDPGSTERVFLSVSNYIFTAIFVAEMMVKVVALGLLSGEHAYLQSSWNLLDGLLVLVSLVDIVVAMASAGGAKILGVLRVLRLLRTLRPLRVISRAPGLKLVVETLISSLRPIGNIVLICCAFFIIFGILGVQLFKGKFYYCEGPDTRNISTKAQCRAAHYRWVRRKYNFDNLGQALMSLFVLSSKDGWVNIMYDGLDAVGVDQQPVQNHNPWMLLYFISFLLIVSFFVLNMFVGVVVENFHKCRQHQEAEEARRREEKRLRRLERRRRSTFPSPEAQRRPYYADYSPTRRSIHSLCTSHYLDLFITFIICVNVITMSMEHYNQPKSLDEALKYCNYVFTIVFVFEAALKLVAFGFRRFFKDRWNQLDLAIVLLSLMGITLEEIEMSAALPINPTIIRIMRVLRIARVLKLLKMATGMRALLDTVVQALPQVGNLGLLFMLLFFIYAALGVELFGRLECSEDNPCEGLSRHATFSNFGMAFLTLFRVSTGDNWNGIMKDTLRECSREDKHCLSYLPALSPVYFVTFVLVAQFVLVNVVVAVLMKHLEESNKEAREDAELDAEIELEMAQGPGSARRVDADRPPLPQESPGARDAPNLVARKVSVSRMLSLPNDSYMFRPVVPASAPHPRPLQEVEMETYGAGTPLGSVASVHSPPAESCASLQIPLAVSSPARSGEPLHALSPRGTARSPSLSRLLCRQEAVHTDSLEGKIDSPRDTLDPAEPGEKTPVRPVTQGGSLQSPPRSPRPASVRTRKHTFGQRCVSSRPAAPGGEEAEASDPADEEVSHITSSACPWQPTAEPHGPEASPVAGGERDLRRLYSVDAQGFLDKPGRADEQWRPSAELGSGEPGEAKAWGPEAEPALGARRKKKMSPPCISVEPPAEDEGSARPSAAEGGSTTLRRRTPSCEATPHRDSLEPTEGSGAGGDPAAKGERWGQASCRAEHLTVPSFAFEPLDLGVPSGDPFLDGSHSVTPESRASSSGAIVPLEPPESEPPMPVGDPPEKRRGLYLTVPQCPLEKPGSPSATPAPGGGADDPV

Consider `CCOC(=O)C1=C(C)NC(=O)N(CCC(=O)N/N=C\C=C\c2ccccc2)C1c1cccc([N+](=O)[O-])c1` (centres undefined), for which, in data set [1], the inhibition lay in the range of 70 to 95%. The inhibition at 10 µM in data set [2] was in the range of 60 to 85%.

On to `CCOC(=O)C1=C(C)NC(=O)N(CCC(=O)N/N=C/c2ccc(F)cc2)C1c1cccc([N+](=O)[O-])c1` (centres undefined), for which, in [1], the inhibition was in the range of 70 to 95%. Also, in [2], the inhibition at 10 µM was 60 to 85%.

With `CCOC(=O)C1=C(C)NC(=O)N(CCC(=O)N/N=C(/C)CC(c2ccccc2)c2ccccc2)C1c1cccc([N+](=O)[O-])c1` (centres undefined), in data set [1], the inhibition lay within 70 to 95%. Further, the inhibition at 10 µM in data set [2] is 60 to 85%.

Regarding `CCOC(=O)C1=C(C)NC(=O)N(CCc2nnc(Nc3ccccc3)o2)C1c1cccc([N+](=O)[O-])c1` (centres undefined), the inhibition in [1] is 70 to 95%. Moreover, the “inhibition (INH)” value in data set [3] is “Not Active”.

Take `CCOC(=O)C1=C(C)NC(=O)N(CCC(=O)N/N=C(/C)c2ccccc2)C1c1cccc([N+](=O)[O-])c1` (centres undefined): in [1], the inhibition lay within 70 to 95%. In [2], the inhibition at 10 µM lay within 60 to 85%.

For `CCOC(=O)C1=C(C)NC(=O)N(CCC(=O)NNS(=O)(=O)c2ccccc2)C1c1cccc([N+](=O)[O-])c1` (centres undefined), in data set [1], the inhibition stood at 50%. In [2], the inhibition at 10 µM was determined as 50%.

For the compound `CCOC(=O)C1=C(C)NC(=O)N(CC/C(=N/N(C(C)=O)C(C)=O)OC(C)=O)C1c1cccc([N+](=O)[O-])c1` (centres undefined), the inhibition result in data set [1] is “inactive”. Also, the “inhibition (INH)” value in data set [3] is on record as “Not Active”.

As for `CCOC(=O)C1=C(C)NC(=O)N(CCC(=O)NNC(=S)NC(c2ccccc2)c2ccccc2)C1c1cccc([N+](=O)[O-])c1` (centres undefined), the inhibition in data set [1] was 70 to 95%; in data set [4], 7.64%. The MED in the data set on Mus musculus [5] came out at 1 µg. For the same compound, the IC50 in data set [6] came out at 0.34 µM. Moreover, in [7], the V1/2 is -30.6 mV. Also, the Activity in data set [8] is -51.2 mV. The TIME in [9] was 0.133 to 0.167 h. Further, the “inhibition (INH)” value in data set [3] is “Not Active”. For the same compound, the outcome in the data set with Mus musculus [10] was Active.

As to `CCOC(=O)C1=C(C)NC(=O)N(CCC(=O)NNC(=S)Nc2ccccc2)C1c1cccc([N+](=O)[O-])c1` (centres undefined), the inhibition result in data set [1] was “inactive”. Also, the “inhibition (INH)” value in data set [3] is recorded as “Not Active”.

In the case of `CCOC(=O)C1=C(C)NC(=O)N(CCC(=O)N/N=C2/SCC(=O)N2c2ccc(C)cc2)C1c1cccc([N+](=O)[O-])c1` (centres undefined), the inhibition in data set [1] is 70 to 95%.

For the compound `CCOC(=O)C1=C(C)NC(=O)N(CCc2nnc(Nc3ccccc3)s2)C1c1cccc([N+](=O)[O-])c1` (centres undefined), the inhibition in [1] lay within 70 to 95%. For the same compound, the “inhibition (INH)” value in data set [3] is listed as “Not Active”.

As to `CCOC(=O)C1=C(C)NC(=O)N(CCC(=O)N/N=C(/C)c2ccc(F)cc2)C1c1cccc([N+](=O)[O-])c1` (centres undefined), the inhibition in data set [1] was 70 to 95%. For the same compound, the inhibition at 10 µM in data set [2] was in the range of 60 to 85%.

Turning to `CCOC(=O)C1=C(C)NC(=O)N(CCC(=O)N/N=c2\scc(-c3ccc(F)cc3)n2-c2ccccc2)C1c1cccc([N+](=O)[O-])c1` (centres undefined), in [1], the inhibition result is “inactive”. In addition, in data set [3], the “inhibition (INH)” value is recorded as “Not Active”.

Consider `CCOC(=O)C1=C(C)NC(=O)N(CCC(=O)N/N=C2/SCC(=O)N2c2ccccc2)C1c1cccc([N+](=O)[O-])c1` (centres undefined), for which the inhibition entry in data set [1] was “inactive”. Also, in data set [3], the “inhibition (INH)” value was “Not Active”.

Take `CCOC(=O)C1=C(C)NC(=O)N(CCC(=O)N/N=C/C(c2ccccc2)c2ccccc2)C1c1cccc([N+](=O)[O-])c1` (centres undefined): in data set [1], the inhibition lay in the range of 70 to 95%. Moreover, in data set [2], the inhibition at 10 µM was in the range of 60 to 85%.

Consider `CCOC(=O)C1=C(C)NC(=O)N(CCC(=O)N/N=C2/C(=O)Nc3ccccc32)C1c1cccc([N+](=O)[O-])c1` (centres undefined), for which the inhibition in [1] is 50%. Also, the inhibition at 10 µM in data set [2] was determined as 50%.

Take `CCOC(=O)C1=C(C)NC(=O)N(CCC(=O)n2nc(C)cc2C)C1c1cccc([N+](=O)[O-])c1` (centres undefined): the inhibition entry in [1] is “inactive”. Also, the “inhibition (INH)” value in data set [3] is on record as “Not Active”.

Take `CCOC(=O)C1=C(C)NC(=O)N(CCC(=O)N/N=C/c2ccccc2)C1c1cccc([N+](=O)[O-])c1` (centres undefined): the inhibition was 70 to 95% in [1] and 31.9% in [4]. Further, the Activity entry is “Dose-dependent effect” in the data set with Mus musculus [5] and -48.8 mV in data set [12]. In addition, the MED with Mus musculus [5] turned out to be 3 µg. In addition, the half-inhibitory concentration (IC50) in [6] was 3.39 µM. Also, in data set [11], the V1/2 was -29.3 mV. Further, the result in the data set with Mus musculus [13] was Active. Moreover, the TIME in [14] was 0.133 to 0.167 h. In addition, the inhibition at 10 µM in data set [2] lay in the range of 60 to 85%.

For `CCOC(=O)C/C(C)=N\NC(=O)CCN1C(=O)NC(C)=C(C(=O)OCC)C1c1cccc([N+](=O)[O-])c1` (centres undefined), the inhibition entry in data set [1] was “inactive”. The “inhibition (INH)” value in [3] is recorded as “Not Active”.

On to `CCOC(=O)C1=C(C)NC(=O)N(CCC(=O)N/N=C(/C)C(c2ccccc2)c2ccccc2)C1c1cccc([N+](=O)[O-])c1` (centres undefined), for which the inhibition entry in data set [1] was “inactive”. In addition, the “inhibition (INH)” value in [3] is “Not Active”.
